For 13 compounds, Activity results are on record in ChEMBL document CHEMBL1158357, “Synthesis of [1,2,4]triazolo[1,5-a]pyridines of potential PGE2 inhibitory properties” (2009).

Assay [1] has as its system Rattus norvegicus. Nature of the assay: Antiinflammatory activity in Wistar albino rat assessed as inhibition of carrageenan-induced paw edema volume at 50 mg/kg, po administered 1 hr prior to carrageenan challenge measured after 3 hrs. It is filed as functional. Background: In the carrageenan paw model, swelling and tenderness develop within hours.
The subject of assay [2] is Rattus norvegicus. Nature of the assay: Antiinflammatory activity in Wistar albino rat assessed as inhibition of carrageenan-induced paw edema volume at 50 mg/kg, ip administered 1 hr prior to carrageenan challenge measured after 1 hr. The following applies: route intraperitoneal. Details: scale not given: the % may be the effect or the level left.
Assay [3] relates to Rattus norvegicus. Nature of the assay: Antiinflammatory activity in Wistar albino rat assessed as inhibition of carrageenan-induced paw edema volume at 50 mg/kg, po administered 1 hr prior to carrageenan challenge measured after 1 hr. It is filed as functional.
The subject of assay [4] is Rattus norvegicus. Nature of the assay: Antiinflammatory activity in Wistar albino rat assessed as inhibition of carrageenan-induced paw edema volume at 50 mg/kg, ip administered 1 hr prior to carrageenan challenge measured after 4 hrs. The following applies: route intraperitoneal.
The subject of assay [5] is Rattus norvegicus. Nature of the assay: Antiinflammatory activity in Wistar albino rat assessed as inhibition of carrageenan-induced paw edema volume at 50 mg/kg, po administered 1 hr prior to carrageenan challenge measured after 4 hrs. Details: scale not given: the % may be the effect or the level left.
The test system of assay [6] is Rattus norvegicus. Briefly: Antiinflammatory activity in Wistar albino rat assessed as inhibition of carrageenan-induced paw edema volume at 50 mg/kg, po administered 1 hr prior to carrageenan challenge measured after 4 hrs relative to indomethacin. On the set-up: scale not given: the % may be the effect or the level left. It is filed as functional.
For assay [7], the system named is Rattus norvegicus. Nature of the assay: Antiinflammatory activity in Wistar albino rat assessed as inhibition of carrageenan-induced paw edema volume at 50 mg/kg, ip administered 1 hr prior to carrageenan challenge measured after 2 hrs. The settings on record: route intraperitoneal. On the set-up: scale not given: the % may be the effect or the level left.
Assay [8] has as its system Rattus norvegicus. Briefly: Antiinflammatory activity in Wistar albino rat assessed as inhibition of carrageenan-induced paw edema volume at 50 mg/kg, ip administered 1 hr prior to carrageenan challenge measured after 3 hrs. Details: scale not given: the % may be the effect or the level left. The settings on record: route intraperitoneal.
For assay [9], the system named is Rattus norvegicus. Briefly: Antiinflammatory activity in Wistar albino rat assessed as inhibition of carrageenan-induced paw edema volume at 50 mg/kg, po administered 1 hr prior to carrageenan challenge measured after 2 hrs. It is filed as functional.
Assay [10] has as its system Rattus norvegicus. Briefly: Antiinflammatory activity against carrageenan-induced inflammation in albino rat air pouch model assessed as PGE2 level at 50 mg/kg, po administered […] before carrageenan challenge measured after 6 hrs. It is filed as functional. A digest of the protocol: (§1)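 Male albino rats (200–250 g), 6 per group. A dorsal air pouch was made with 20 ml air s.c. on day 1, 10 ml two days later and 10 ml on day 5. Next day, rats were dosed orally in saline with a few drops of Tween 80 (controls: sterile saline), then given 2 ml 1% carrageenan in saline into the pouch. Exudate was aspirated 6 h later under ether, stored at -20 °C, and PGE2 measured by ELISA kit.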

In assay [11] the test system is Rattus norvegicus. Nature of the assay: Antiinflammatory activity against carrageenan-induced inflammation in albino rat air pouch model assessed as PGE2 level at 10 mg/kg, po administered […] before carrageenan challenge measured after 6 hrs. The format is functional. A digest of the protocol:
as §1

For `Cn1c([S-])n[n+]2c(N)c(C#N)c(-c3ccccc3OCCCOc3ccccc3-c3c(C#N)c(N)[n+]4nc([S-])n(C)c4c3C#N)c(C#N)c12`, the Activity was found to be 0.307 mL in the assay on Rattus norvegicus [1]; 8.2% with Rattus norvegicus [2]; 0.19 mL in the assay on Rattus norvegicus [3]; 0.175 mL with Rattus norvegicus [4]; 75.2% in the assay on Rattus norvegicus [5]; 110.9% in the assay with Rattus norvegicus [6]. Also, the Activity in the assay with Rattus norvegicus [7] worked out at 22.6%; in the assay on Rattus norvegicus [8], 41%; with Rattus norvegicus [9] it was 0.257 mL; with Rattus norvegicus [10], 92.17 pg/mL.

As to `CCn1c([S-])n[n+]2c(N)c(C#N)c(-c3ccccc3OCCOc3ccccc3-c3c(C#N)c(N)[n+]4nc([S-])n(CC)c4c3C#N)c(C#N)c12`, the Activity in the assay on Rattus norvegicus [1] is 0.312 mL; in the assay on Rattus norvegicus [2], 9.2%; in the assay on Rattus norvegicus [3], 0.188 mL; in the assay with Rattus norvegicus [4], 0.16 mL; with Rattus norvegicus [5], 77.3%; in the assay with Rattus norvegicus [6], 114%. The Activity in the assay on Rattus norvegicus [7] is 30.1%; with Rattus norvegicus [8] it was 40%; in the assay on Rattus norvegicus [9] it was 0.232 mL; in the assay on Rattus norvegicus [10] it was 87.67 pg/mL.

For `N#Cc1c(-c2ccc(N3CCCCC3)cc2)c(C#N)c2n(Cc3ccccc3)c([S-])n[n+]2c1N`, the Activity in the assay on Rattus norvegicus [1] was 0.313 mL; with Rattus norvegicus [2], 7.2%; with Rattus norvegicus [3] it was 0.192 mL; with Rattus norvegicus [4], 0.23 mL; in the assay on Rattus norvegicus [5] it was 67.4%; with Rattus norvegicus [6] it was 99.4%. The Activity with Rattus norvegicus [7] was 2.1%; with Rattus norvegicus [8] it was 39.8%; with Rattus norvegicus [9], 0.325 mL; with Rattus norvegicus [10], 102.33 pg/mL.

For `N#Cc1c(-c2ccc(N3CCOCC3)cc2)c(C#N)c2n(Cc3ccccc3)c([S-])n[n+]2c1N`, the Activity with Rattus norvegicus [1] worked out at 0.485 mL; in the assay on Rattus norvegicus [2], 0%; with Rattus norvegicus [3], 0.207 mL; in the assay on Rattus norvegicus [4], 0.428 mL; in the assay on Rattus norvegicus [5] it was 39.3%; in the assay with Rattus norvegicus [6] it was 58%. In addition, the Activity in the assay with Rattus norvegicus [7] worked out at 1.2%; with Rattus norvegicus [8], 6.7%; with Rattus norvegicus [9], 0.328 mL.

`CN1CCN(c2ccc(-c3c(C#N)c(N)[n+]4nc([S-])n(C)c4c3C#N)cc2)CC1`: the Activity with Rattus norvegicus [1] amounted to 0.322 mL; with Rattus norvegicus [2], 16.9%; with Rattus norvegicus [3], 0.172 mL; with Rattus norvegicus [4], 0.447 mL; with Rattus norvegicus [5], 36.6%; in the assay with Rattus norvegicus [6], 54%. Further, the Activity was determined as 13.6% with Rattus norvegicus [7], 38.1% in the assay on Rattus norvegicus [8] and 0.287 mL in the assay with Rattus norvegicus [9].

`C=CCn1c([S-])n[n+]2c(N)c(C#N)c(-c3ccc(N4CCOCC4)cc3)c(C#N)c12`: the Activity was 0.387 mL in the assay on Rattus norvegicus [1]; 9.2% in the assay on Rattus norvegicus [2]; 0.188 mL with Rattus norvegicus [3]; 0.278 mL in the assay on Rattus norvegicus [4]; 60.6% in the assay on Rattus norvegicus [5]; 89.4% in the assay with Rattus norvegicus [6]. In addition, the Activity with Rattus norvegicus [7] stood at 19.3%; with Rattus norvegicus [8] it was 25.6%; with Rattus norvegicus [9] it was 0.268 mL.

On to `Cn1c([S-])n[n+]2c(N)c(C#N)c(-c3ccccc3OCCOc3ccccc3-c3c(C#N)c(N)[n+]4nc([S-])n(C)c4c3C#N)c(C#N)c12`, for which the Activity in the assay on Rattus norvegicus [1] amounted to 0.37 mL; in the assay with Rattus norvegicus [2], 53.1%; in the assay on Rattus norvegicus [3], 0.097 mL; in the assay with Rattus norvegicus [4] it was 0.292 mL; in the assay with Rattus norvegicus [5] it was 58.6%; in the assay on Rattus norvegicus [6], 86.4%. In addition, the Activity came to 11.7% with Rattus norvegicus [7], 28.8% in the assay with Rattus norvegicus [8] and 0.293 mL in the assay with Rattus norvegicus [9].

As for `Cn1c([S-])n[n+]2c(N)c(C#N)c(-c3ccc(N4CCOCC4)cc3)c(C#N)c12`, the Activity with Rattus norvegicus [1] came to 0.303 mL; in the assay with Rattus norvegicus [2] it was 1.9%; in the assay on Rattus norvegicus [3] it was 0.203 mL; with Rattus norvegicus [4], 0.385 mL; in the assay on Rattus norvegicus [5], 45.4%; in the assay with Rattus norvegicus [6] it was 67%. In addition, the Activity with Rattus norvegicus [7] was 17.2%; in the assay on Rattus norvegicus [8], 41.7%; in the assay on Rattus norvegicus [9] it was 0.275 mL.

With `Cn1c([S-])n[n+]2c(N)c(C#N)c(-c3ccc(N4CCCCC4)cc3)c(C#N)c12`, the Activity in the assay on Rattus norvegicus [1] came to 0.353 mL; in the assay on Rattus norvegicus [2], 2.4%; in the assay on Rattus norvegicus [3] it was 0.202 mL; with Rattus norvegicus [4] it was 0.345 mL; with Rattus norvegicus [5], 51.1%; in the assay with Rattus norvegicus [6] it was 75.4%. Further, the Activity in the assay on Rattus norvegicus [7] came out at 10.2%; with Rattus norvegicus [8], 32.1%; with Rattus norvegicus [9], 0.298 mL.

`CCn1c([S-])n[n+]2c(N)c(C#N)c(-c3ccc(N4CCCCC4)cc3)c(C#N)c12`: the Activity in the assay with Rattus norvegicus [1] was determined as 0.23 mL; in the assay on Rattus norvegicus [2], 31.4%; with Rattus norvegicus [3], 0.142 mL; with Rattus norvegicus [4], 0.272 mL; in the assay with Rattus norvegicus [5], 61.4%; in the assay with Rattus norvegicus [6] it was 90.6%. In addition, the Activity in the assay with Rattus norvegicus [7] turned out to be 66.9%; in the assay with Rattus norvegicus [8], 55.8%; with Rattus norvegicus [9], 0.11 mL.

As to `C=CCn1c([S-])n[n+]2c(N)c(C#N)c(-c3ccc(N4CCCCC4)cc3)c(C#N)c12`, the Activity in the assay with Rattus norvegicus [1] turned out to be 0.338 mL; with Rattus norvegicus [2] it was 22.7%; with Rattus norvegicus [3], 0.16 mL; in the assay with Rattus norvegicus [4], 0.222 mL; in the assay on Rattus norvegicus [5], 68.5%; with Rattus norvegicus [6], 101%. For the same compound, the Activity is 7.5% in the assay with Rattus norvegicus [7], 35% with Rattus norvegicus [8], 0.307 mL with Rattus norvegicus [9] and 94.5 pg/mL in the assay on Rattus norvegicus [10].

For the compound `CCn1c([S-])n[n+]2c(N)c(C#N)c(-c3ccc(N4CCOCC4)cc3)c(C#N)c12`, the Activity in the assay with Rattus norvegicus [1] amounted to 0.322 mL; in the assay with Rattus norvegicus [2], 43%; in the assay with Rattus norvegicus [3], 0.118 mL; in the assay on Rattus norvegicus [4], 0.317 mL; in the assay with Rattus norvegicus [5] it was 55%; with Rattus norvegicus [6], 81.1%. Further, the Activity with Rattus norvegicus [7] was 30.1%; in the assay on Rattus norvegicus [8] it was 38.1%; with Rattus norvegicus [9], 0.232 mL.

For `COc1ccc2c(c1)c(CC(=O)O)c(C)n2C(=O)c1ccc(Cl)cc1` [INDOMETHACIN], the Activity with Rattus norvegicus [1] amounted to 0.18 mL; in the assay with Rattus norvegicus [11] it was 98.33 pg/mL; with Rattus norvegicus [2] it was 56.5%; in the assay with Rattus norvegicus [3] it was 0.09 mL; with Rattus norvegicus [4], 0.227 mL; in the assay on Rattus norvegicus [5], 67.8%. For the same compound, the figures for the Activity in the assay with Rattus norvegicus [7], in the assay with Rattus norvegicus [8] and with Rattus norvegicus [9] were 52.4%, 65.4% and 0.158 mL, respectively.
